Data published in ChEMBL document CHEMBL5385869, “Novel 4-aminoquinolines: Synthesis, inhibition of the Mycobacterium tuberculosis enoyl-acyl carrier protein reductase, antitubercular activity, SAR, and preclinical evaluation” (Eur J Med Chem, 2023).
≈ marks a conversion by molar mass, not a printed value. Calls of active or inactive are those of the source. No cut-off for these calls is given here.

Experiments:
[1] = test system: Mycobacterium tuberculosis; assay: Antibacterial activity against Mycobacterium tuberculosis H37Rv ATCC 27294 infected in CF-1 mouse assessed as reversal of bacterial growth in spleen at 300 uM/kg, po administered daily for 14 days starting from 7 days post infection; assay type: functional, organism-based; conditions: time 14.0 day
Summary of the method: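 Mice treated by gavage from 7 days post-infection for 14 days, daily, at 300 or 450 μM/kg. Lungs and spleen homogenized in saline and plated for CFU. Comparisons are against vehicle and early-control groups.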

[2] = molecular target: T1, Enoyl-[acyl-carrier-protein] reductase [NADH] (Mycobacterium tuberculosis) (UniProt P9WGR1); assay: Binding affinity to Mycobacterium tuberculosis InhA assessed as change in enthalpy at 250 uM in presence of NADH by fluorescence spectroscopy
T1 sequence (whole entry): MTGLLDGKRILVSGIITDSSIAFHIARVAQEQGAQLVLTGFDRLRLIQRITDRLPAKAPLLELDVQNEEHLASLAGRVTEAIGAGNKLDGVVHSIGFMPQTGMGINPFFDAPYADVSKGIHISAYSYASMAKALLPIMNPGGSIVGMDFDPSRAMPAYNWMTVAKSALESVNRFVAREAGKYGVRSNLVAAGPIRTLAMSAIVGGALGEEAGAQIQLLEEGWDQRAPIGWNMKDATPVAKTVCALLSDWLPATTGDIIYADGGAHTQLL

[3] = molecular target: T2, Enoyl-[acyl-carrier-protein] reductase [NADH] (Mycobacterium tuberculosis, UniProt P9WGR1); assay: Noncompetitive inhibition of Mycobacterium tuberculosis InhA using DD-CoA as substrate assessed as inhibition constant for enzyme-inhibitor binary complex in presence of varying concentrations of NADH by double reciprocal plot analysis
T2 sequence (P9WGR1 whole entry): T1 sequence (whole entry)

[4] = Cytotoxicity against human HepG2 cells assessed as reduction in cell viability incubated for 72 hrs by MTT assay; assay type: toxicity, cell-based
Summary of the method: (§1)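 Cells grown in DMEM with 10% FBS. HepG2 seeded at 4 × 10³ and Vero at 2 × 10³ cells/well, 24 h before dosing. Compounds at 1, 5 and 20 μM in 1% DMSO for 72 h at 37 °C, 5% CO2. MTT readout: 5 mg/mL reagent for 4 h, absorbance at 595 nm. Neutral red readout: 25 μg/mL dye for 3 h, then acid-ethanol desorb. Viability is expressed relative to 1% DMSO controls.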

[5] = Solubility of compound in PBS at pH 7.4 at 1 mg incubated for 4 hrs under shaking conditions by liquid chromotography; assay type: physicochemical
Summary of the method: (§2)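 1 mg of compound was added to 1 mL of PBS pH 7.4 or 0.1 M HCl, in triplicate. Suspensions were vortexed 1 min, shaken 4 h at 25 °C, then centrifuged 13000 rpm for 15 min at 25 °C. Supernatant was quantified by reverse-phase UHPLC (UV 260–280 nm) against a single-point calibration of compound in DMSO.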

[6] = Solubility of compound in 0.1 M HCl solution at pH 1.2 at 1 mg incubated for 4 hrs under shaking conditions by liquid chromotography; assay type: physicochemical; summary of the method: as §2
Acinetobacter baumannii = assay: Antibacterial activity against multidrug-resistant Acinetobacter baumannii clinical isolates assessed as inhibition of bacterial growth at 20 uM by broth microdilution method; assay type: functional, organism-based
Summary of the method: (§3)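 Broth microdilution in triplicate against a small bacterial panel, with compounds tested at 20 μM for growth inhibition.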

[7] = Chemical stability in PBS at pH 7.4 assessed as parent compound remaining at 1 to 10 uM measured after 24 hrs by HPLC-EM/MS analysis; assay type: physicochemical; conditions: dose 1-10 µM, read-out: Stability
Summary of the method: (§4)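 Compounds at 1–10 μM incubated 24 h at 37 °C in three media: pH 1.2 (0.1 M HCl), pH 7.4 (PBS) and pH 9.1 (0.1 M NH4HCO3). Remaining parent compound quantified afterward.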

[8] = test system: Mycobacterium tuberculosis; assay: Antibacterial activity against pan-sensitive Mycobacterium tuberculosis H37Rv ATCC 27294 measured after 7 days by resazurin dye based assay; assay type: functional; conditions: H37Rv ATCC 27294, 168 h, time 7 day
Summary of the method: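 Resazurin reduction microplate assay (REMA) in Middlebrook 7H9 broth with 10% ADC and 5% DMSO. Compounds come from 2 mg/mL DMSO stocks and are 2-fold serially diluted, top concentration 0.08–40 μg/mL depending on solubility. MIC is the lowest concentration preventing the blue-to-pink colour change. Three independent experiments; the reported value is the modal or the highest value.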

[9] = Cytotoxicity against African green monkey Vero cells assessed as reduction in cell viability incubated for 72 hrs by MTT assay; assay type: toxicity, cell-based; conditions: chlorocebus sabaeus; summary of the method: as §1
Staphylococcus aureus = assay: Antibacterial activity against Staphylococcus aureus ATCC 25923 assessed as inhibition of bacterial growth at 20 uM by broth microdilution method; assay type: functional, organism-based; summary of the method: as §3
[10] = molecular target: T2, Enoyl-[acyl-carrier-protein] reductase [NADH]; assay: Inhibition of Mycobacterium tuberculosis InhA-catalysed chemical reaction in presence of NADH measured for 1 min by UV/Visible spectrophotometry
Summary of the method: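 Recombinant MtInhA reaction at 25 °C in 100 mM Pipes pH 7.0, started by adding 2.2 μM enzyme and followed for 1 min. Substrate is DD-CoA, made from 2-trans-dodecenoic acid and CoA.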

Klebsiella pneumoniae = assay: Antibacterial activity against multidrug-resistant Klebsiella pneumoniae clinical isolates assessed as inhibition of bacterial growth at 20 uM by broth microdilution method; assay type: functional, organism-based; summary of the method: as §3
[11] = Permeability of compound at 10 uM measured after 5 hrs by PAMPA assay; assay type: ADME; conditions: read-out: permeability
Summary of the method: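 PAMPA: compounds at 10 μM in 2% DMSO added to a pH 7.4 donor phase, 5 h at room temperature. Receptor-side concentration (pH 7.4) measured to derive permeation rate. Alprenolol is the analytical control.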

[12] = Chemical stability in PBS at pH 7.4 assessed as reduction in parent compound at 1 to 10 uM measured after 24 hrs by HPLC-EM/MS analysis; assay type: physicochemical; conditions: dose 1-10 µM, read-out: Drug degradation; summary of the method: as §4
[13] = Selectivity index, ratio of CC50 for African green monkey Vero cells by neutral red uptake assay to MIC for pan-sensitive Mycobacterium tuberculosis H37Rv ATCC 27294; assay type: toxicity, cell-based; conditions: read-out: Selectivity Index
[14] = Cytotoxicity against human HepG2 cells assessed as reduction in cell viability incubated for 72 hrs by neutral red uptake assay; assay type: toxicity, cell-based; summary of the method: as §1
[15] = molecular target: T2, Enoyl-[acyl-carrier-protein] reductase [NADH]; assay: Binding affinity to Mycobacterium tuberculosis InhA assessed as dissociation constant at 250 uM at 25 degreeC in presence of NADH by fluorescence spectroscopy
Summary of the method: (§5)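 Titration of pre-formed MtInhA:NADH complex (2 mL of 3 μM enzyme with 20 μM NADH), adding microliter aliquots of 250 μM ligand stock with dilution kept ≤1%. Intrinsic fluorescence read at 295 nm excitation, 310–500 nm emission. Temperatures 15, 20, 25 and 30 °C. KD is fitted to a hyperbolic isotherm. ΔH°, ΔS° and ΔG° come from van't Hoff analysis of KD across temperatures.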

Escherichia coli = assay: Antibacterial activity against Escherichia coli ATCC 25922 assessed as inhibition of bacterial growth at 20 uM by broth microdilution method; assay type: functional, organism-based; summary of the method: as §3
[16] = molecular target: T1, Enoyl-[acyl-carrier-protein] reductase [NADH] (Mycobacterium tuberculosis); assay: Time dependent inhibition of Mycobacterium tuberculosis InhA
[17] = Chemical stability in 0.1 M HCl solution at pH 1.2 assessed as parent compound remaining at 1 to 10 uM measured after 24 hrs by HPLC-EM/MS analysis; assay type: physicochemical; conditions: dose 1-10 µM, read-out: Stability; summary of the method: as §4
[18] = Metabolic stability in rat liver microsomes assessed as intrinsic clearance at 2 uM measured upto 30 mins by HPLC/MS/MS analysis; assay type: ADME, Microsome; conditions: read-out: CLH
Summary of the method: (§6)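 Compounds at 2 μM incubated at 37 °C with 1 mg/mL rat liver microsomes containing NADPH. Parent compound consumption followed over time.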

[19] = Cytotoxicity against African green monkey Vero cells assessed as reduction in cell viability incubated for 72 hrs by neutral red uptake assay; assay type: toxicity, cell-based; conditions: chlorocebus sabaeus; summary of the method: as §1
[20] = Metabolic stability in rat liver microsomes assessed as half life at 2 uM measured upto 30 mins by HPLC/MS/MS analysis; assay type: ADME, Microsome; summary of the method: as §6
[21] = Selectivity index, ratio of CC50 for human HepG2 cells by neutral red uptake assay to MIC for pan-sensitive Mycobacterium tuberculosis H37Rv ATCC 27294; assay type: toxicity; conditions: read-out: Selectivity Index
[22] = molecular target: T2, Enoyl-[acyl-carrier-protein] reductase [NADH]; assay: Competitive inhibition of Mycobacterium tuberculosis InhA using varying concentrations of DD-CoA as substrate assessed as inhibition constant for enzyme-inhibitor binary complex in presence of NADH by Lineweaver-Burk plot analysis
Summary of the method: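 Steady-state kinetics with recombinant MtInhA in 100 mM Pipes pH 7.0 at 25 °C. NADH fixed at 60 μM, DD-CoA varied 15–135 μM, inhibitor at fixed-varied levels of 0.2–4 μM. Kis is fitted to the competitive inhibition equation.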

[23] = molecular target: T1, Enoyl-[acyl-carrier-protein] reductase [NADH] (Mycobacterium tuberculosis); assay: Binding affinity to Mycobacterium tuberculosis InhA assessed as gibbs free energy change at 250 uM in presence of NADH by fluorescence spectroscopy; summary of the method: as §5
[24] = Selectivity index, ratio of CC50 for human HepG2 cells by MTT assay to MIC for pan-sensitive Mycobacterium tuberculosis H37Rv ATCC 27294; assay type: toxicity; conditions: read-out: Selectivity Index
[25] = Selectivity index, ratio of CC50 for African green monkey Vero cells by MTT assay to MIC for pan-sensitive Mycobacterium tuberculosis H37Rv ATCC 27294; assay type: toxicity, cell-based; conditions: read-out: Selectivity Index
[26] = Chemical stability in 0.1 M NH4HCO3 solution at pH 9.1 assessed as parent compound remaining at 1 to 10 uM measured after 24 hrs by HPLC-EM/MS analysis; assay type: physicochemical; conditions: dose 1-10 µM, read-out: Stability; summary of the method: as §4
[27] = molecular target: T1, Enoyl-[acyl-carrier-protein] reductase [NADH] (Mycobacterium tuberculosis); assay: Binding affinity to Mycobacterium tuberculosis InhA assessed as change in entropy at 250 uM in presence of NADH by fluorescence spectroscopy
[28] = molecular target: T2, Enoyl-[acyl-carrier-protein] reductase [NADH]; assay: Noncompetitive inhibition of Mycobacterium tuberculosis InhA using DD-CoA as substrate assessed as inhibition constant for enzyme-substrate-inhibitor ternary complex in presence of varying concentrations of NADH by double reciprocal plot analysis

With CC[C@@H](CO)NCCN[C@@H](CC)CO the Activity [1] was “inactive”.
With CSc1ccc2nc(C)cc(Nc3ccc(N4CCCCC4)cc3)c2c1 the deltaH [2] was -25.8 kcal/mol, the Ki [3] was 430 nM and the CC50 at 72 h [4] was 5900 nM. The solubility thermodynamic at 4 h [5] was 38 µM (≈ 13.8 µg/mL), the solubility thermodynamic at 4 h [6] was greater than 2700 µM and the Activity (Acinetobacter baumannii) was “inactive”. The remaining at 24 h, up to 10 µM [7] was 68%, the MIC [8] was 0.4 µM (≈ 0.145 µg/mL) and the CC50 at 72 h [9] was 11100 nM. The Activity (Staphylococcus aureus) was “inactive”, the IC50 [10] was 1000 nM and the Activity (Klebsiella pneumoniae) was “inactive”. For the same compound, the Papp at 5 h, 10 µM [11] was 0.03 ×10⁻⁶ cm/s, the degraded at 24 h, up to 10 µM [12] was greater than 30% and the selectivity ratio [13] was 21.2. For the same compound, the CC50 at 72 h [14] was 12200 nM, the Kd [15] was 870 nM and the Activity (Escherichia coli) was “inactive”. For the same compound, the TDI [16] was “inactive”, the remaining at 24 h, up to 10 µM [17] was 100% and the CLint scaled at 2 µM [18] was 60 mL/min/kg. The CC50 at 72 h [19] was 8500 nM, the half-life at 2 µM [20] was 5.9 min and the selectivity ratio [21] was 30.5. It also gave a Ki [22] of 620 nM, a deltaG [23] of -8.3 kcal/mol and a selectivity ratio [24] of 14.7. The selectivity ratio [25] was 27.7, the remaining at 24 h, up to 10 µM [26] was 100% and the deltaS [27] was -55.7 cal/mol/K. For the same compound, the Ki [28] was 410 nM.
With Cc1cc(Nc2ccc(N3CCC(C)CC3)cc2)c2cc(Br)ccc2n1 the deltaH [2] was -5.6 kcal/mol, the Ki [3] was 720 nM and the CC50 at 72 h [4] was 5300 nM. It also gave an MIC [8] of 0.7 µM (≈ 0.287 µg/mL), a CC50 at 72 h [9] of 9700 nM and an IC50 [10] of 1400 nM. The selectivity ratio [13] was 8.9, the CC50 at 72 h [14] was 12200 nM and the Kd [15] was 1250 nM. For the same compound, the TDI [16] was “inactive”, the CC50 at 72 h [19] was 6200 nM and the selectivity ratio [21] was 17.4. For the same compound, the Ki [22] was 790 nM, the deltaG [23] was -8 kcal/mol and the selectivity ratio [24] was 7.6. For the same compound, the selectivity ratio [25] was 13.8, the deltaS [27] was 8.3 cal/mol/K and the Ki [28] was 690 nM.
